OX1R antag-1 = antagonists of human orexin 1 receptor (OX1R); 330,000 compounds, 1.8% hits; Orexin/Hypocretin receptor type 1 (Homo sapiens), O43613; OX1R-expressing cells, FRET antagonist read-out; inhibition, % at 6.6 µM; in the data active means inhibition mostly above about 38%, no sharp cut-off; inactive means mostly below about 40%;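 further: 0% = agonist challenge alone and 100% = reference antagonist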
EP2 mod = EP2 receptor modulators, cAMP readout, primary screen, cell-based, HTRF cAMP, PGE2 stimulation | 260,000 compounds, 0.83% hits | EP2-expressing cells, cAMP HTRF FRET, PGE2 co-stimulation | induction, % at 25 µM | Prostaglandin E2 receptor EP2 subtype (Homo sapiens), P43116;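 active means compounds whose cAMP rise, as percent of the full-agonist control response, exceeds 60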;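 further: rat C6 glioma line stably carrying human EP2 under a CMV promoter; the protocol text gives 20 µM as final concentration; 100% = response of wells given 1 µM PGE2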
EP2 antag = human EP2 receptor antagonists, primary screen, TR-FRET cAMP, C6 glioma cells | Prostaglandin E2 receptor EP2 subtype (Homo sapiens), P43116 | C6 glioma cells expressing human EP2; cells stimulated with saturating PGE2 | inhibition, % at 25 µM | 260,000 compounds, 0.52% hits | AID 1422, 2008;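 active means percent inhibition above 40 after rounding to a whole number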;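 further: rat C6 glioma host cells with rolipram phosphodiesterase inhibitor present; the protocol text gives 20 µM as final concentration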
CHO parental Ca = ATP-evoked calcium signal inhibitors, parental CHO, primary screen, counter-screen for OX1R antagonist project, cell-based, fluorescence, Fluo-8 calcium dye; parental CHO-K1, ATP-induced calcium, Fluo-8 fluorescence; inhibition, % at 5.6 µM; 330,000 compounds, 0.63% hits; AID 463079, 2010;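 active means inhibition above that plate's mean sample inhibition plus 3 SD, cut at about 26% in these data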;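 further: 0% = ATP-challenged DMSO wells and 100% = DMSO wells without ATP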
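material = parental CHO cells | also added = ATP as calcium-mobilizing challenge | dosing = single point at 5.6 µM | detection = intracellular calcium via Fluo-8 no-wash fluorescent dye | read-out = % inhibition | benchmarks = low control ATP plus DMSO, high control DMSO only | repeats = one well per compound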
GPR7 antag = GPR7 receptor antagonists, primary screen, cell-based, fluorescence, single concentration | Neuropeptides B/W receptor type 1 (Homo sapiens), P48145 | AID 1861, 2009 | inhibition, % at 4.4 µM | 290,000 compounds, 1.1% hits | GPR7-expressing cells, fluorescence antagonist assay; in the data active means inhibition above about 16%, passing the limit was not always enough;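 further: cells stimulated with the agonist NPW; 0% = agonist with vehicle and 100% = vehicle without agonist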
Target sequence (P48145 whole entry, looked up): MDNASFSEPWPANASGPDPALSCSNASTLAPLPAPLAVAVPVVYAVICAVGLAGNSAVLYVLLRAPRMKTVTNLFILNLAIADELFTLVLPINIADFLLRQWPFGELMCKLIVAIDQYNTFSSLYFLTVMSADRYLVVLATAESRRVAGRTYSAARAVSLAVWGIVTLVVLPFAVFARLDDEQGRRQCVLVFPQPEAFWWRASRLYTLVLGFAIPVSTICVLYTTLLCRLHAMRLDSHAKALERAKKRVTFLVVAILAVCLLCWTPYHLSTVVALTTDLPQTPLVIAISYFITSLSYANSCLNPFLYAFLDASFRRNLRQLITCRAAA
OX1R antag-2 = OX1R (HCRTR1) antagonists, primary screen, fluorescence, CHO/OX1R cells, Fluo-8 calcium, orexin A; 330,000 compounds, 0.43% hits; Orexin/Hypocretin receptor type 1 (Homo sapiens), O43613; AID 434989, 2010; inhibition, % at 5 µM; Fluo-8 calcium fluorescence;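 active means inhibition above its plate's threshold, mean inhibition of all tested compounds on the plate plus 3 SD, cut at about 37% in these data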;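 further: 0% = orexin A challenge wells and 100% = SB-334867-A antagonist wells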
EP2 cAMP induct = cAMP induction in EP2, EP4, beta2-AR and parental cells, confirmation, counter-screen for EP2 modulator project, cell-based, five parallel assays, C6 glioma, HEK293; shares compounds with EP2 mod; 1,300 compounds, 47% hits; calls only at 20 µM (by protocol); cAMP HTRF induction; plus low (about EC15) PGE2 agonist;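 active means cAMP induction above 50% in the main assay while under 30% in all four parallel counter assays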;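 further: rat C6 glioma cells stably expressing human EP2 receptor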
* = called active by the depositor; i = inactive; . = no result shown; + = active, no number. Sampled rows, rich in hits. Any-hit rate of the full collection: about 3.7%.

SMILES	OX1R antag-1	EP2 mod	EP2 antag	CHO parental Ca	GPR7 antag	OX1R antag-2	EP2 cAMP induct
CCOc1ccc(OCC)c(NC(=O)CN2CCN(c3cc(C)ccc3C)CC2)c1	6.2	77.9*	11.1	-4.8	-4.7	-12.0	+
Cc1ccc(-n2[nH]c3c4c(ccc3c2=O)C(=O)c2ccccc2C4=O)cc1	9.2	-11.4	6.5	-5.1	-0.1	-4.3	.
CCCCn1c(-c2csc(CCC)c2)n[nH]c1=S	12.7	58.5	14.9	-8.4	-9.3	-10.1	i
CCN1CCN(C(=O)c2ccc(Sc3ccccc3Cl)c([N+](=O)[O-])c2)CC1	24.3	-51.6	2.9	-15.5	4.5	-30.9	.
COc1cc(C2Oc3cc(C4Oc5cc(O)cc(O)c5C(=O)C4O)ccc3OC2CO)ccc1O (stereo unspecified)	6.4	80.1*	9.9	-1.5	-8.9	-2.2	i
Cc1ccc(C)c(NC(=S)N(Cc2ccco2)C(C)c2cccs2)c1 (stereo unspecified)	8.4	68.0*	4.7	-2.0	-7.2	-16.2	i
COc1cccc(/C=N/NC(=O)CNC(=O)c2ccncc2)c1O	8.3	.	.	-0.6	-14.6	-3.8	.
CCOc1ccc(OCC)c(NC(=O)CN2CCN(c3cccc(C)c3)CC2)c1	12.3	73.4*	.	0.0	-0.6	-16.9	+
CN1C2=CC=CC=CC2=[N+](C)C12C([N+](=O)[O-])=CC(=[N+]([O-])[O-])C=C2[N+](=O)[O-] (stereo unspecified)	13.9	-26.3	7.4	-7.8	1.8	-7.2	.
Cc1ccc(-n2nc3c(c2NC(=O)c2ccc(Br)o2)CSC3)c(C)c1	-4.2	51.7	5.1	-7.2	-3.2	-26.6	i
CC1=C(C(=O)OCc2ccccc2)C(c2ccc(Cl)cc2Cl)NC(=O)N1CCCCCC(=O)O (stereo unspecified)	40.1	66.0*	6.5	-18.1	2.9	11.3	i
c1ccc(-c2cc(-c3ccncc3)nc3ccc4ccccc4c23)cc1	4.8	98.6*	4.8	-9.4	-9.4	-10.8	+
C[C@H](NC(=O)C1(c2ccccc2)CCN(C(=O)OC(C)(C)C)CC1)C(=O)N[C@@H](C(=O)O)c1ccccc1	12.9	.	.	-8.3	17.1	0.8	.
NC(=O)CSc1nnc(-c2cccc(S(=O)(=O)N3CCOCC3)c2)n1C1CCCCCC1	1.4	80.7*	10.8	-6.7	1.4	-15.8	i
Cc1ccc(C2CC2c2n[nH]c(=S)n2-c2ccc(Cl)cc2)cc1 (stereo unspecified)	9.7	53.2	5.8	85.7*	-6.8	35.3	i
COC(=O)CSc1nc(NC#N)nc(NC(C)(C)C)n1	1.5	14.4	7.3	-12.4	-2.5	-6.2	.
CC(CCC(=O)O)[C@H]1CCC2C3CC[C@@H]4C[C@H](O)CC[C@]4(C)C3CC[C@@]21C (stereo partly specified)	.	22.3	14.3	.	.	.	.
CCSc1nc2sc3c(c2c(=O)n1CC)CC(C)(C)OC3	13.2	52.4	5.8	-11.7	-4.5	-32.2	i
CCCNC(=O)COC(=O)c1ccc(S(=O)(=O)N2CCCCCC2)cc1	11.0	0.1	10.9	6.4	5.9	-14.8	.
C=CCSc1nc2sc(C)c(C)c2c(=O)n1CC=C	16.8	71.2*	8.4	-29.2	1.5	-27.8	i
C=C[C@@](C)(O)CCC1C(=C)C[C@H](O)C2C(C)(C)CCCC12C (stereo partly specified)	.	79.5*	9.9	.	.	.	+
CCc1cc(=O)oc2cc(C)cc(OCC(=O)NCCCN3CCOCC3)c12	-0.1	.	.	-6.2	-16.3	9.0	.
O=C(COc1ccc(Br)cc1)Nc1ccc2c(c1)C(=O)NC2=O	18.2	-7.2	6.8	12.8	8.5	16.7	.
O=C1C2C3c4ccccc4C(c4ccccc43)[C@@H]2c2nc3ccccc3n21 (stereo partly specified)	27.4	75.2*	11.4	-17.4	11.7	-31.6	+

Assay outcomes (PubChem BioAssay)
